The list is not random: actives were taken first. Their share in the collection is about 1.9%.
M4 ag: agonists of human muscarinic M4 receptor (CHRM4); P08173; CHO-K1 hM4/Gqi5, Fluo-8 calcium fluorescence; vehicle 0%, full acetylcholine response 100%; activation, % at 3 µM; actives 0.14% (n = 360,000); AID 624127;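 active = activation above the run mean over all test wells plus 3 SD, cut at about 32% in these data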;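 also: peak over basal fluorescence ratio per well then scaled between controls; 0% = DMSO wells and 100% = acetylcholine at EC100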
CHRM5 PAM: potentiates acetylcholine response at human M5 receptor; P08912; activation, % at 3 µM; actives 0.3% (n = 360,000); CHO-K1 hM5, Fluo-8 calcium, ACh EC20 PAM; 0% = ACh EC20, 100% = ACh EC100; AID 624038;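 active = activation above the run cutoff, the mean activation of all test compounds plus 3 SD, cut at about 18% in these data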
Target sequence (P08912 whole entry, looked up): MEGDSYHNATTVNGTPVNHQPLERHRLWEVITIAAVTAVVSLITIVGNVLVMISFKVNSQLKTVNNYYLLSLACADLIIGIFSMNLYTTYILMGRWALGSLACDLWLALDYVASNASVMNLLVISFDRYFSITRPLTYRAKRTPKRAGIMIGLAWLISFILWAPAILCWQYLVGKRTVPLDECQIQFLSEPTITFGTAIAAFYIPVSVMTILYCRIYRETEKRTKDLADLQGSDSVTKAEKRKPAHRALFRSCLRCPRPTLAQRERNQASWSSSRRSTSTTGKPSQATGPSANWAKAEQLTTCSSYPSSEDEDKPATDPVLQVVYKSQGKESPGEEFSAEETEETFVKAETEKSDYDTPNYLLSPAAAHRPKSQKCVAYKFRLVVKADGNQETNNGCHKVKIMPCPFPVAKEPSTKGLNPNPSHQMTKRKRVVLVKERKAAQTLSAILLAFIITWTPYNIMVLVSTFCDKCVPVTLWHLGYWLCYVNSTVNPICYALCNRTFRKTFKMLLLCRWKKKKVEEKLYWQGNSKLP
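System – CHO-K1 hM5 cells · Compound – 3 µM, single dose · Incubation – compound preincubation 140 s before EC20 acetylcholine addition · Technique – Fluo-8 calcium fluorescence · Measure – Max/basal fluorescence ratio as % of EC20–EC100 ACh window · Benchmarks – low control EC20 acetylcholine (0%), high control EC100 acetylcholine (100%) · Replication – singlicate, one well per test compound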
CHRM5 antagonist: antagonists of human muscarinic M5 receptor (CHRM5); P08912; CHO-hM5 cells, Fluo-8 calcium fluorescence, ACh EC80; inhibition, % at 3 µM; actives 0.59% (n = 360,000); AID 624040;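 active = inhibition above a per-plate cutoff, the mean of that plate's test compounds plus 3 SD, cut at about 27% in these data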;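 also: 0% = acetylcholine EC80 with DMSO and 100% = DMSO without agonist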
CHRM4 antagonist: antagonists of human muscarinic M4 receptor (CHRM4); CHO-hM4 cells, ACh EC80, Fluo-8 calcium fluorescence; actives 0.73% (n = 360,000); inhibition, % at 3 µM; AID 624125; P08173;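 active = inhibition above its plate's cutoff, the mean inhibition of sample wells plus 3 SD, cut at about 27% in these data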;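 also: 0% = acetylcholine EC80 with DMSO and 100% = DMSO without agonist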
CHRM4 PAM: CHRM4 positive allosteric modulation; actives 0.4% (n = 360,000); P08173; activation, % at 3 µM; AID 624126; CHO-K1 hM4/Gqi5, Fluo-8 calcium fluorescence, ACh EC20; 0% = ACh EC20, 100% = maximal ACh;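 active = activation above its plate's cutoff, the mean activation of sample wells plus 3 SD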
CHRM5 agonist: agonists of human muscarinic M5 receptor (CHRM5) | AID 624037 | P08912 | activation, % at 3 µM | actives 0.19% (n = 360,000) | CHO-K1 hM5 cells, Fluo-8 calcium fluorescence; 0% DMSO wells, 100% maximal acetylcholine response;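 active = activation above the run's mean over test compounds plus 3 SD, cut at about 23% in these data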;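 also: signal is peak over basal fluorescence ratio across the kinetic read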
* = called active by the depositor.

SMILES | M4 ag | CHRM5 PAM | CHRM5 antagonist | CHRM4 antagonist | CHRM4 PAM | CHRM5 agonist
COc1ccc(/C=C/c2ccc3ccccc3[n+]2C)cc1OC | 1 | -4 | 0 | -17 | -4 | -7
Cn1cc([C@@H]2C[C@H]3CN(Cc4cccc(Cl)c4)C(=O)[C@]34CCCN24)c2ccccc21 | 3 | -7 | 12 | 30* | -12 | -3
Cc1ccc(NS(=O)(=O)c2ccc(C(=O)NCc3ccccn3)cc2)cc1 | 15 | -6 | 9 | 5 | -8 | 22
COc1ccc(CNC(=O)c2sc(=O)n(Cc3ccccc3C)c2C)cc1 | 24 | -11 | -3 | -22 | 4 | 41*
O=C(COC(=O)C1CCC(=O)N1)Nc1ccc(Oc2ccccc2)cc1 (stereo not given) | 1 | -4 | 6 | 3 | -1 | -1
CC(=O)Nc1ccc(N2C(=O)c3cccc4c(O)ccc(c34)C2=O)cc1 | 147* | -17 | 28* | 29* | -23 | 64*
COC(=O)[C@@]12C[C@@H](CC(=O)NCc3cccs3)C(=O)N(Cc3cccc4ccccc34)C1=CCC(C)(C)C2 | 6 | -2 | -1 | -13 | 2 | 2
CN(C)CCOC(=O)C1(c2ccccc2)CCCC1 | 1 | -20 | 86* | 77* | -25 | -8
Nc1ccc(CN2CCCCCC2)cc1 | 1 | 38* | 3 | -2 | -1 | -11
CCc1nc2c(OCc3ccc(C(=O)N(C)C)cc3)cccn2c1N(C)C(=O)Nc1ccccc1OC | -1 | 5 | -6 | 0 | 1 | -2
Cc1cc(SCC(=O)c2cccs2)n2nc(C)c(-c3ccc(Cl)cc3)c2n1 | 1 | 13 | 9 | -3 | 23* | 4
COC(=O)[C@H]1C[C@H](OC(=O)NC2CC2)[C@@]2(O)CN(S(=O)(=O)c3ccc(C)cc3)CC2[C@H]1C(=O)OC (stereo not given in full) | 0 | 0 | 10 | -3 | 6 | 0
O=C1C=CC(=O)N1c1ccc2c(c1)Cc1cc(F)ccc1-2 | 8 | 10 | -3 | 37* | -8 | -2
Cc1ccc(CN2CCNC(=O)C2CC(=O)N(C)C(C2CC2)C2CC2)o1 (stereo not given) | 1 | 1 | -1 | -6 | 11 | -2
CCN(CC(=O)Nc1ccc2c(c1)OCCO2)C(=O)/C=C/c1cccc(OC)c1OC | 4 | 11 | -13 | -15 | 23 | 25*
CCn1c(COc2cccc(C)c2)nnc1SCC(=O)Nc1cccc(C(=O)O)c1 | 1 | -4 | -9 | -5 | 6 | 3
COC(=O)c1c(NC(=O)c2ccccc2)sc2c1CC(C)(C)NC2(C)C | 1 | -8 | 0 | 0 | -3 | 0
COc1cccc(CNC(=O)c2cc3c(c(-c4cccc(-c5cccc(C#N)c5)c4)n2)[C@H](CCO)N(S(=O)C(C)(C)C)C3)c1 (stereo not given in full) | 19 | -16 | 13 | 5 | -10 | 4
COC(=O)C(C(=O)OC)c1ccccc1CNS(=O)(=O)c1ccc(C)cc1 | 2 | -2 | 13 | 3 | 8 | 1
COc1ccccc1CNC(=O)c1c(N)n(CCCN2CCOCC2)c2nc3ccccc3nc12 | 32 | -12 | 25 | 34* | -10 | 5
COc1ccc(S(=O)(=O)N2CCC[C@H]2C(=O)N2CCC[C@H]2C(=O)NCc2ccncc2)cc1C | 0 | 0 | -7 | -2 | 3 | -1
O=c1[nH]c(C2CCN(S(=O)(=O)c3ccccc3)CC2)nc2c1nnn2Cc1cccc(Cl)c1 | 0 | 0 | 1 | 83* | -22 | -7
CC1(C(=O)NS(=O)(=O)c2cccc(F)c2)CCN1C(=O)CC1CCCC1 (stereo not given) | 1 | 4 | 3 | -18 | 14 | -1
Cc1nc2c(=O)n(C)c(=O)n(C)c2nc1Cl | -2 | -12 | 28* | 25 | -12 | -3
CC(C)(C)NC(=O)C(c1ccccc1F)n1c(=O)c(-c2ccccc2)nc2ccccc21 (stereo not given) | -2 | 0 | -7 | -10 | 5 | 1
SMILES | M4 ag | CHRM5 PAM | CHRM5 antagonist | CHRM4 antagonist | CHRM4 PAM | CHRM5 agonist
COc1ccc(N2CCN(C(=S)Nc3ccccc3)CC2)cc1 | 1 | -3 | 10 | -3 | -3 | 1
Clc1ccc2ccc3cccnc3c2n1 | 0 | -7 | 1 | 4 | -3 | -2
COc1ccc2c3c([nH]c2c1)[C@H]1C[C@H]2[C@H](C[C@@H](O)[C@H](OC)[C@H]2C(=O)O)CN1CC3 | 2 | -18 | 15 | 46* | -16 | 1
COCCNc1nc(NCc2ccccc2)nc2ccsc12 | 142* | -22 | 97* | 100* | -15 | 82*
N#CC(=Nc1cccc(F)c1)C1=C(O)c2ccccc2C1=O | -1 | -3 | 3 | 7 | -5 | 2
CCOc1ccc(NC(=O)Cn2nc(C(N)=O)c3ccccc3c2=O)cc1S(=O)(=O)N1CCCC1 | 0 | 2 | 10 | -17 | 23* | -2
CC(=O)Nc1cncc(-c2cnn(CC(C)C)c2)n1 | 2 | 0 | 1 | -2 | -2 | 1
CN1C(=O)CSC1=Nc1cccc(C(=O)O)c1 | 2 | 3 | 6 | 4 | 0 | -4
Cc1cc(NC(=O)CS(=O)(=O)c2cn(Cc3cccc(C(F)(F)F)c3)c3ccccc23)no1 | 11 | -8 | 13 | 5 | -11 | 2
CCN(CC)C1CCN(C(=O)c2cc(COc3cccc4cccnc34)on2)C1 (stereo not given) | 1 | -4 | 9 | 38* | -25 | -8
O=S(=O)(O)c1cc(O)ccc1O | 2 | -13 | -10 | -8 | 0 | 36*
C[N+]1(CCCOC(=O)C2(c3ccccc3)CCCC2)CCOCC1 | 1 | -19 | 87* | 78* | -39 | -6
Cc1cc(Br)ccc1NC(=O)CN1C(=O)C2C3CC(c4ccccc4)C(C3)C2C1=O (stereo not given) | 10 | -9 | 19 | 28* | -21 | 3
COc1cccc(C(c2nnnn2C2CCCC2)N2CCN(C/C=C/c3ccccc3)CC2)c1OC (stereo not given) | 3 | -22 | 71* | 31* | -15 | -8
COCCNc1ncnc2c1ncn2[C@H]1CN(Cc2cc(OC)c(OC)c(OC)c2)C[C@@H](CO)O1 | 0 | -7 | 3 | -1 | -6 | 1
CC(C)(C)NC(=O)Cn1nnc(-c2ccccc2NC(=O)c2cnccn2)n1 | 1 | 12 | -4 | -5 | 6 | -2
